Measurements as given in ChEMBL document CHEMBL1150592, “New antimicrobial cycloartane triterpenes from Acalypha communis” (2002).
≈ marks a conversion by molar mass, not a printed value. Calls of active or inactive are those of the source. The rule behind the calls is not given here.

What was measured:
Staphylococcus aureus [1] = assay: Antimicrobial activity against Staphylococcus aureus 375 after 18 to 20 hrs by standard broth microdilution method; format: functional
Method in brief: (§1)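 Broth microdilution in polystyrene plates. Each well held 0.1 mL of broth medium with drug at 0.03–128 μg/mL and received 5 μL of overnight broth culture adjusted to 1 × 10⁷ to 5 × 10⁷ CFU/ml. Plates were incubated 18–20 h at 37 °C. MIC was the lowest concentration with no visible turbidity. Strains came from a laboratory collection.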

Staphylococcus aureus [2] = assay: Antimicrobial activity against methicillin-resistant Staphylococcus aureus 310 after 18 to 20 hrs by standard broth microdilution method; format: functional
Method in brief: (§2)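 Broth microdilution: 5 μL overnight culture (1 × 10⁷ to 5 × 10⁷ CFU/ml) added to 0.1 mL broth containing drug at 0.03–128 μg/mL. Incubated 18–20 h at 37 °C. MIC = lowest concentration preventing visual turbidity. Strains from an in-house laboratory collection.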

Enterococcus faecium = assay: Antimicrobial activity against vancomycin-resistant Enterococcus faecium 379 after 18 to 20 hrs by standard broth microdilution method; format: functional; method in brief: as §2
Escherichia coli = assay: Antimicrobial activity against Escherichia coli imp 389 after 18 to 20 hrs by standard broth microdilution method; format: functional; method in brief: as §1
Bacillus subtilis = assay: Antimicrobial activity against Bacillus subtilis PY79 after 18 to 20 hrs by standard broth microdilution method; format: functional; method in brief: as §1
Staphylococcus aureus [3] = assay: Antimicrobial activity against Staphylococcus aureus Smith infected in CD1 mouse after 7 days; format: functional; conditions: 168 h
Method in brief: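 Female CD-1 mice (20 ± 2 g) infected intraperitoneally with bacteria in broth or ~5% mucin, inoculum lethal to 95–100% of untreated mice within 48 h. Single dose given 0.5 h post-infection. Seven-day survival from three or four tests (five dose levels, five mice per level) pooled; ED50 by probit analysis.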

Staphylococcus aureus [4] = assay: Antimicrobial activity against Staphylococcus aureus Smith infected in CD1 mouse at 64 mg/kg after 7 days; format: functional, organism-based; set-up: dose 64 mg/kg
Method in brief: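 Female CD-1 mice weighing 20 ± 2 g were infected intraperitoneally with bacteria suspended in broth or in about 5% mucin, at an inoculum lethal to 95–100% of untreated mice within 48 h. A single drug dose was given 0.5 h after infection. Survival was scored at day 7, using five animals per dose level and three or four separate tests pooled.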

CC(C)=CCC[C@@H](C)[C@H]1[C@H](O)C[C@@]2(C)[C@@H]3CC[C@H]4[C@](C)(C(=O)O)[C@@H](O)C[C@H](O)[C@@]45C[C@@]35CC[C@]12C
MIC (Staphylococcus aureus [1]): 32 µg/mL (≈ 65.5 µM) | MIC (Staphylococcus aureus [2]): 64 µg/mL (≈ 131 µM) | MIC (Enterococcus faecium): 8 µg/mL (≈ 16.4 µM) | MIC (Escherichia coli): 64 µg/mL (≈ 131 µM) | MIC (Bacillus subtilis): 32 µg/mL (≈ 65.5 µM)

CN[C@H](CC(C)C)C(=O)N[C@H]1C(=O)N[C@@H](CC(N)=O)C(=O)N[C@H]2C(=O)N[C@H]3C(=O)N[C@H](C(=O)N[C@H](C(=O)O)c4cc(O)cc(O)c4-c4cc3ccc4O)[C@H](O)c3ccc(c(Cl)c3)Oc3cc2cc(c3O[C@@H]2O[C@H](CO)[C@@H](O)[C@H](O)[C@H]2O[C@H]2C[C@](C)(N)[C@H](O)[C@H](C)O2)Oc2ccc(cc2Cl)[C@H]1O [VANCOMYCIN]
ED50 (Staphylococcus aureus [3]): 1 mg/kg

C=C(CC[C@@H](C)[C@H]1[C@@H](O)C[C@@]2(C)[C@@H]3[C@@H](O)C[C@H]4[C@](C)(C(=O)O)[C@@H](O)CC[C@@]45C[C@@]35CC[C@]12C)C(C)C
MIC (Staphylococcus aureus [1]): 16 µg/mL (≈ 31.8 µM) | MIC (Staphylococcus aureus [2]): > 128 µg/mL | MIC (Enterococcus faecium): 8 µg/mL (≈ 15.9 µM) | MIC (Escherichia coli): > 128 µg/mL | MIC (Bacillus subtilis): 16 µg/mL (≈ 31.8 µM) | ED50 (Staphylococcus aureus [4]): inactive

CC1(C)S[C@@H]2[C@H](NC(=O)Cc3ccccc3)C(=O)N2[C@H]1C(=O)O [PENICILLIN G]
MIC (Staphylococcus aureus [1]): 0.06 µg/mL (≈ 0.179 µM) | MIC (Staphylococcus aureus [2]): 128 µg/mL (≈ 383 µM) | MIC (Enterococcus faecium): 128 µg/mL (≈ 383 µM) | MIC (Escherichia coli): 2 µg/mL (≈ 5.98 µM) | MIC (Bacillus subtilis): 8 µg/mL (≈ 23.9 µM)

CC(C)=CCC[C@@H](C)[C@H]1C[C@H](O)[C@@]2(C)[C@@H]3CC[C@H]4[C@](C)(C(=O)O)[C@@H](O)C[C@H](O)[C@@]45C[C@@]35CC[C@]12C
MIC (Staphylococcus aureus [1]): 32 µg/mL (≈ 65.5 µM) | MIC (Staphylococcus aureus [2]): 128 µg/mL (≈ 262 µM) | MIC (Enterococcus faecium): 32 µg/mL (≈ 65.5 µM) | MIC (Escherichia coli): > 128 µg/mL | MIC (Bacillus subtilis): 64 µg/mL (≈ 131 µM)
